Screening results (PubChem)
NR2E3 ag-1: NR2E3 (human) agonism. Q9Y5X4. GST-NR2E3/biotin-RetCOR TR-FRET, 1536-well. inhibition of corepressor binding, % at 4.78 µM. 320,000 compounds, 0.12% hits;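 active means percent inhibition above the cutoff of mean plus 3 SD of all tested compounds, set per screening campaign, cut at about 20% in these data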;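 further: 0% = DMSO wells and 100% = biotin wells as full block of FRET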
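System: GST-tagged NR2E3 plus biotinylated RetCOR corepressor; Buffer or medium: pH 7.5 Tris-based buffer; Probe or stimulus: RetCOR corepressor, biotinylated, 7 nM; Doses: compound at 4.8 µM, single dose; Schedule: 5 h incubation at 4 °C; Technique: time-resolved FRET; Evaluation: percent inhibition of TR-FRET ratio; Replication: one well per compound, singlicate testing.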
SMARCA2 activ: increases SMARCA2 function in MMTV reporter cells | MG213 cells, MMTV-luciferase reporter, dexamethasone, overnight | activation, % at 9.1 µM | 370,000 compounds, 1% hits; in the data active means activation above about 7.8%;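 further: 0% = vehicle wells and 100% = reference activator wells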
NR2E3 ag-2: activates human NR2E3 receptor | AID 602229 | CHO-S Gal4-NCOR/VP16-NR2E3 two-hybrid, luciferase | Q9Y5X4 | inhibition of corepressor binding, % at 3.98 µM | 360,000 compounds, 0.35% hits;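 active means inhibition above the mean of all tested compounds plus 3 SD, cut at about 70% in these data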;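 further: 0% = DMSO with NR2E3 transfected cells and 100% = cells lacking NR2E3 construct; higher means lower luciferase signal from less NR2E3 corepressor binding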
COUP-TFII inh: NR2F2 (human) inhibition, primary screen. P24468. HEK293T NGFI-A luciferase reporter, luminescence. inhibition, % at 8.6 µM. 370,000 compounds, 0.7% hits;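 active means inhibition above a per-plate cutoff, mean inhibition of test wells between control levels plus 3 SD, cut at about 38% in these data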;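 further: cells cotransfected with COUP-TFII expression vector driving the NGFI-A reporter; 0% = median of COUP-TF2 test wells and 100% = reporter-only cells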
Target sequence (P24468 whole entry, looked up): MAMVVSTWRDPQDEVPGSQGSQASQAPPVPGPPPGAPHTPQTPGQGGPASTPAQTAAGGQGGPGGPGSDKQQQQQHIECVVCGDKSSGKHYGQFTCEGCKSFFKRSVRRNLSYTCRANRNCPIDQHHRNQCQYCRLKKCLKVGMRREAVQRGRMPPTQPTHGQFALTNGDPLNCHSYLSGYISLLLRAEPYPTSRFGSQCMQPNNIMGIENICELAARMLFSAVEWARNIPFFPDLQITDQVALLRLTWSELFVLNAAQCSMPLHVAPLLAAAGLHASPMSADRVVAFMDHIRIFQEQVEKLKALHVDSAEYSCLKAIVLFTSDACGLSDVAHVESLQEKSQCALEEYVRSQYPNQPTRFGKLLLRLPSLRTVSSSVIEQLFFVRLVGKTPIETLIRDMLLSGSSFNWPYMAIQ
GalR3 antag: blocks the human galanin receptor 3; O60755; HEK293 GalR3-CNG cAMP membrane potential fluorescence; galR3 body fused to GalR1 C-terminus; inhibition, % at 3 µM; 360,000 compounds, 0.44% hits;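 active means inhibition above the screen-wide average plus 3 SD, cut at about 13% in these data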;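 further: forskolin and galanin both at EC90 stimulate the cells; cAMP rise reported by CNG channel membrane potential dye signal; 0% = forskolin plus galanin with DMSO and 100% = forskolin alone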
Target sequence (O60755 1-299 limits assumed): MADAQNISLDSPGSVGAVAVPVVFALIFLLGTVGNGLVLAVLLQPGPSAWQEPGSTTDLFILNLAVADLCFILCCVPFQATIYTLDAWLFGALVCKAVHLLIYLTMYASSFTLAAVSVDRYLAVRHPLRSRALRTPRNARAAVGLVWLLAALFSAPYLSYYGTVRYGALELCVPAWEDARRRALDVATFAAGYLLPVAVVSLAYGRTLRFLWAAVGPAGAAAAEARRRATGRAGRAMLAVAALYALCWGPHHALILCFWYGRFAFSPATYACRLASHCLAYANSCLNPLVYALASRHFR
SMARCA2 act conf: SMARCA2 activation, confirmation screen | MG213 cells, MMTV-luciferase with dexamethasone, luminescence, overnight; MG213 cells expressing E1A, Rb sequestered; DMSO wells 0%, reference activator 100% | 3,500 compounds, 30% hits | shares compounds with SMARCA2 activ | activation, % at 9.1 µM;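 active means activation above its plate's cutoff, the mean activation of tested wells plus 3 SD, cut at about 7.9% in these data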
VP16 Luc act: GAL4-VP16 reporter activation counter-screen | shares compounds with SMARCA2 activ | HEK293 GAL4-VP16 pG5luc reporter, luciferase luminescence; scaled: DMSO wells 0%, SAHA wells 100% | activation, % at 9.1 µM | 3,500 compounds, 41% hits | AID 686939;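 active means activation above the solvent-only control well mean plus 3 SD, averaged across control plates, cut at about 5.2% in these data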
* = called active by the depositor. Rows were chosen to be rich in hits. Some 2.2% of all compounds tested hit in one or more screens of this group.

How did CCN(CC)S(=O)(=O)c1cc(NC(=O)C2CCN(c3ncnc4sc(C)c(C)c34)CC2)ccc1Cl do in these assays?
NR2E3 ag-1: 0.7; SMARCA2 activ: -4.3; NR2E3 ag-2: 29.0; COUP-TFII inh: -2.5; GalR3 antag: -2.0

What do the screens show for `CCOC(=O)[C@]12CCC=C1N(Cc1ccco1)C(=O)[C@H](CC(=O)NCc1ccc(OC)c(OC)c1)C2`?
SMARCA2 activ: -3.7; NR2E3 ag-2: 1.1; COUP-TFII inh: 13.1; GalR3 antag: -2.5

Results for COC(=O)[C@]12C[C@H](CC(=O)NCC34CC5CC(CC(C5)C3)C4)C(=O)N(CCc3ccc(OC)c(OC)c3)C1=C[C@H](C(C)(C)C)O[C@@H]2C ?
SMARCA2 activ: -3.5; COUP-TFII inh: 13.6

Results for Cc1cc(-c2ccccc2)n2ncc(-c3ccccc3)c2n1 ?
NR2E3 ag-1: -0.2; SMARCA2 activ: -0.8; NR2E3 ag-2: -42.6; COUP-TFII inh: 8.5; GalR3 antag: -4.4

What do the screens show for `CCCCNC(=O)C[C@H]1C[C@@]2(C(=O)OC)C(=C[C@H](C(C)C)O[C@@H]2C2CC2)N(Cc2ccco2)C1=O`?
SMARCA2 activ: -4.2; COUP-TFII inh: 1.2

Results for O=C(CSc1nnc(CNc2ccc(F)cc2)n1CC1CCCO1)Nc1ccccc1 (stereo not drawn) ?
NR2E3 ag-1: 3.0; SMARCA2 activ: -4.3; NR2E3 ag-2: 3.9; COUP-TFII inh: -4.3; GalR3 antag: -1.3

What do the screens show for `CSc1ccccc1C(=O)Nc1ccc(C)c(C)c1`?
NR2E3 ag-1: 4.2; SMARCA2 activ: 2.3; NR2E3 ag-2: -57.2; COUP-TFII inh: -31.2; GalR3 antag: 2.6

What do the screens show for `Cc1nc2ccc(S(=O)(=O)NCC(=O)N(C)Cc3ccccc3F)cc2s1`?
SMARCA2 activ: -1.9; COUP-TFII inh: -50.8

How did CCOc1cccc(/C=C/c2ccc3cccc(O)c3n2)c1O do in these assays?
NR2E3 ag-1: 0.4; SMARCA2 activ: 12.0*; NR2E3 ag-2: -164.0; COUP-TFII inh: -16.1; GalR3 antag: -10.9; SMARCA2 act conf: 12.2*; VP16 Luc act: 17.9*

Results for CCOC(=O)N1CCN(C(=O)Nc2ccccc2Cl)CC1 ?
NR2E3 ag-1: 0.0; SMARCA2 activ: 9.0*; NR2E3 ag-2: -10.0; COUP-TFII inh: -12.9; GalR3 antag: -6.0; SMARCA2 act conf: 1.4; VP16 Luc act: 1.8

Results for Nc1nc(SCC(=O)N2CCCc3ccccc32)[nH]c(=O)c1-c1ccccc1 ?
NR2E3 ag-1: -2.9; SMARCA2 activ: 10.6*; NR2E3 ag-2: -12.3; COUP-TFII inh: -19.3; GalR3 antag: -2.7; SMARCA2 act conf: -2.8; VP16 Luc act: 1.0

What do the screens show for `Cc1ccc(-c2csc(NC(=O)c3ccc(S(=O)(=O)N4CCc5ccccc54)cc3)n2)cc1`?
NR2E3 ag-1: 0.2; SMARCA2 activ: -1.7; NR2E3 ag-2: -22.4; COUP-TFII inh: 12.5; GalR3 antag: -1.8

What do the screens show for `COc1cc(/C=N/O)ccc1OCc1ccc(Cl)cc1`?
NR2E3 ag-1: -0.2; SMARCA2 activ: 16.7*; COUP-TFII inh: -44.3; GalR3 antag: -7.1; SMARCA2 act conf: 12.4*; VP16 Luc act: 8.7*

How did O=c1cc(N2CCN(c3ccnc4cc(Cl)ccc34)CC2)[nH]c(=O)n1C1CCCCC1 do in these assays?
COUP-TFII inh: 27.4

What do the screens show for `Cc1ccc(Cc2cnc(NC(=O)C3CCCO3)s2)cc1` (stereo not drawn)?
NR2E3 ag-1: 4.2; SMARCA2 activ: 8.8*; NR2E3 ag-2: -161.7; COUP-TFII inh: -56.6; GalR3 antag: 0.8; SMARCA2 act conf: 10.5*; VP16 Luc act: 7.9*

What do the screens show for `CCOc1cc(CCNC(=O)c2cc3sccc3n2CC)ccc1OC`?
SMARCA2 activ: -1.1; COUP-TFII inh: 10.2

Results for O=C(CN1CCCCC1)Nc1c2c(nc3ccccc13)N(c1ccccc1)CC2 ?
NR2E3 ag-1: -11.0; SMARCA2 activ: 10.8*; NR2E3 ag-2: 6.5; COUP-TFII inh: -18.7; GalR3 antag: -0.8; SMARCA2 act conf: 9.4*; VP16 Luc act: 2.2

How did CCN(CC)S(=O)(=O)c1cc(C(=O)OCC(=O)NC2CCCc3ccccc32)ccc1C (stereo not drawn) do in these assays?
NR2E3 ag-1: 1.2; SMARCA2 activ: 11.1*; NR2E3 ag-2: 11.2; COUP-TFII inh: 13.7; GalR3 antag: -4.7; SMARCA2 act conf: -2.5; VP16 Luc act: -1.0

Results for COC(=O)N/N=C(\C)c1ccccc1Br ?
NR2E3 ag-1: 0.5; SMARCA2 activ: 8.0*; NR2E3 ag-2: 1.0; COUP-TFII inh: -5.5; GalR3 antag: -2.7; SMARCA2 act conf: 9.1*; VP16 Luc act: 0.2

Results for O=C(c1cnn2cccnc12)N1CCN(c2ccccc2)CC1 ?
NR2E3 ag-1: 0.3; SMARCA2 activ: 12.8*; NR2E3 ag-2: -30.4; COUP-TFII inh: -15.0; GalR3 antag: -12.4; SMARCA2 act conf: 2.0; VP16 Luc act: 1.9

Results for CCOC(=O)/C=C1\CC(C(=O)OCC)Oc2c(OC)cccc21 (stereo not drawn) ?
SMARCA2 activ: 9.6*; NR2E3 ag-2: -2.7; COUP-TFII inh: -6.5; GalR3 antag: -2.1; SMARCA2 act conf: -3.4; VP16 Luc act: 1.1

How did Cc1ccccc1N1CCN(S(=O)(=O)c2ccc3c(c2)oc(=O)n3C)CC1 do in these assays?
SMARCA2 activ: -0.5; COUP-TFII inh: -2.1

What do the screens show for `COc1ccc([C@H]2OC(=O)C[C@@H]2C(=O)N2CCCCC2)cc1OC`?
SMARCA2 activ: -3.1; COUP-TFII inh: -6.7

What do the screens show for `Nc1ccccc1SCc1ccccc1Cl`?
NR2E3 ag-1: 0.3; SMARCA2 activ: -3.5; NR2E3 ag-2: 9.1; COUP-TFII inh: -7.6; GalR3 antag: -2.7

How did COc1cc2c(cc1OC)[C@](C)(c1ccccc1)C[C@@H]2NCC=C(C)C do in these assays?
SMARCA2 activ: 0.4; COUP-TFII inh: -8.2; GalR3 antag: -13.1

What do the screens show for `COCc1cc(C)nc(SCC(=O)Nc2ccc(C)c(C)c2)c1C#N`?
NR2E3 ag-1: 2.2; SMARCA2 activ: 8.1*; NR2E3 ag-2: -31.0; COUP-TFII inh: -44.2; GalR3 antag: -5.7; SMARCA2 act conf: 3.7; VP16 Luc act: 4.2

Results for O=C(Nc1ccc2c(c1)oc1ccccc12)c1ccc2c(c1)OCO2 ?
NR2E3 ag-1: -8.6; SMARCA2 activ: 8.9*; NR2E3 ag-2: -91.6; COUP-TFII inh: -5.0; GalR3 antag: -4.7; SMARCA2 act conf: 7.1; VP16 Luc act: -0.7

Results for Nc1cc(OCc2ccccc2)ccc1OCc1ccccc1 ?
SMARCA2 activ: 9.4*; NR2E3 ag-2: -54.9; COUP-TFII inh: -38.9; GalR3 antag: -7.0; SMARCA2 act conf: 2.7; VP16 Luc act: 7.8*
